{"data": "Measurements of several laboratories", "observed": "binding", "PIK3CG": "Phosphatidylinositol 4,5-bisphosphate 3-kinase catalytic subunit gamma isoform (PIK3CG, Homo sapiens, UniProt P48736)", "tspO A138F": "tspO (Cereibacter sphaeroides, UniProt Q9RFC8, A138F)", "CREBBP bromodomain": "CREB-binding protein, bromodomain (CREBBP, Homo sapiens, UniProt Q92793)", "note": "pKd: −log10 of the molar value."}
{"SMILES": "C=CC(=O)N1CCC(C(=O)NCC(=O)N2CCN(c3nc(-c4cnc(N)nc4C(F)F)nc(N4CCOCC4)n3)CC2)CC1", "target": "PIK3CG", "technique": "competition with immobilised ligand", "pKd": 8.80}
{"SMILES": "Cc1cc2nc3c(=O)[nH]c(=O)nc-3n(C[C@H](O)[C@H](O)[C@H](O)CO)c2cc1C", "target": "Riboflavin-binding protein (Gallus gallus, UniProt P02752)", "technique": "ITC", "pKd": 6.90}
{"SMILES": "CC1=C(/C=C/C(C)=C/C=C/C(C)=C/C=O)C(C)(C)CCC1", "target": "Cellular retinoic acid-binding protein 2 (CRABP2, Homo sapiens, UniProt P29373, L122E/R112E/R133K)", "technique": "fluorescence", "pKd": 6.05}
{"SMILES": "CO[C@H]1[C@H](O)[C@@H](CO)OC(O)[C@@H]1O (some centres unmarked)", "target": "Nucleolar RNA helicase 2 (Homo sapiens, UniProt Q9NR30)", "technique": "MST", "pKd": 5.40}
{"SMILES": "Nc1nc2c(ncn2[C@@H]2O[C@H](COP(=O)(O)OP(=O)(O)O)[C@@H](OP(=O)(O)OP(=O)(O)O)[C@H]2O)c(=O)[nH]1", "target": "Dihydrofolate synthase/folylpolyglutamate synthase (Escherichia coli, UniProt P08192)", "technique": "ITC", "pKd": 3.89}
{"SMILES": "C=CC(=O)N1CCC(C(=O)N(C)CC(=O)N2CCN(c3nc(-c4cnc(N)nc4C(F)F)nc(N4CCOCC4)n3)CC2)CC1", "target": "PIK3CG", "technique": "competition with immobilised ligand", "pKd": 8.03}
{"SMILES": "CC(C)=CCc1c(O)ccc(C(=O)/C=C/c2ccc(O)cc2)c1O", "target": "Dihydroorotate dehydrogenase (quinone), mitochondrial (DHODH, Homo sapiens, UniProt Q02127)", "technique": "ITC", "pKd": 5.88}
{"SMILES": "C=CC1=C(C)c2cc3[nH]c(cc4nc(cc5[nH]c(cc1n2)c(C)c5CCC(=O)O)C(CCC(=O)O)=C4C)c(C)c3C=C", "target": "tspO A138F", "technique": "fluorescence", "pKd": 6.15}
{"SMILES": "Cn1nnc2ccc(NC(=O)c3cccc(C(=O)O)c3)cc21", "target": "CREBBP bromodomain", "technique": "competition with immobilised ligand", "pKd": 4.77}
{"SMILES": "C=CC1=C(C)C2=Cc3c(C=C)c(C)c4[n]3[Fe]([Cl])[n]3c(c(C)c(CCC(=O)O)c3=CC3=NC(=C4)C(C)=C3CCC(=O)O)=CC1=N2", "target": "tspO A138F", "technique": "fluorescence", "pKd": 6.15}
{"SMILES": "Cc1cc(/N=N/c2ccc(S(=O)(=O)O)cc2)cc(C)c1O", "target": "CREBBP bromodomain", "technique": "fluorescence", "pKd": 4.36}
